OX1R antag-1 = OX1R (HCRTR1) antagonists, primary screen, fluorescence, CHO/OX1R cells, Fluo-8 calcium, orexin A; Orexin/Hypocretin receptor type 1 (Homo sapiens), O43613; Fluo-8 calcium fluorescence; inhibition, % at 5 µM; actives 0.43% (n = 330,000);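 active means inhibition above its plate's threshold, mean inhibition of all tested compounds on the plate plus 3 SD, cut at about 37% in these data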;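 further: 0% = orexin A challenge wells and 100% = SB-334867-A antagonist wells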
Target sequence (O43613 whole entry, looked up): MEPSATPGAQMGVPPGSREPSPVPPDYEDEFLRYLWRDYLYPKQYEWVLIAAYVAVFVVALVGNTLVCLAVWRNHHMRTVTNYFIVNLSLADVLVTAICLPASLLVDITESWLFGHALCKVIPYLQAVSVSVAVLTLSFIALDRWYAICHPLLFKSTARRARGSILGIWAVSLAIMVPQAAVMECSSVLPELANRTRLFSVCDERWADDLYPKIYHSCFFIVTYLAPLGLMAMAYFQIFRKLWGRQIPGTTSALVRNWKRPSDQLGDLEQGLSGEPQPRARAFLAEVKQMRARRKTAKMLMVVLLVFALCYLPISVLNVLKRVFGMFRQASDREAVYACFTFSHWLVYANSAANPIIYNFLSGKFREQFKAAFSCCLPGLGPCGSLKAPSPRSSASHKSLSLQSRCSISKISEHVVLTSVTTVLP
CHO parental Ca = ATP-evoked calcium signal inhibitors, parental CHO, primary screen, counter-screen for OX1R antagonist project, cell-based, fluorescence, Fluo-8 calcium dye; actives 0.63% (n = 330,000); inhibition, % at 5.6 µM; parental CHO-K1, ATP-induced calcium, Fluo-8 fluorescence; AID 463079, 2010;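 active means inhibition above that plate's mean sample inhibition plus 3 SD, cut at about 26% in these data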;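 further: 0% = ATP-challenged DMSO wells and 100% = DMSO wells without ATP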
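Assay system – parental CHO cells · Reagent – ATP stimulus · Detection – intracellular calcium via Fluo-8 no-wash fluorescent dye · Evaluation – percent inhibition of ATP-evoked calcium rise, normalized to controls · Controls – ATP wells versus no-ATP DMSO wells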
TAAR1 antagonist = human TAAR1 antagonists, primary screen, Fluo-8 calcium fluorescence, CHO RD-HGA16 cells; Trace amine-associated receptor 1 (Homo sapiens), Q96RJ0; antagonist; inhibition, % at 3 µM; actives 1.5% (n = 360,000); AID 624466, 2012;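 active means inhibition above a per-plate cutoff, the mean inhibition of test compounds on that plate plus 3 SD, cut at about 49% in these data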;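 further: 0% = DMSO plus EC80 beta-PEA response and 100% = DMSO alone without agonist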
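Assay system: CHO-derived RD-HGA16 cells stably expressing human TAAR1 plus Gα16. Timing: 140 s kinetic read after compound, 140 s after agonist. Technique: kinetic Fluo-8 calcium fluorescence measurement. Measure: % inhibition of agonist calcium response.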
TAAR1 ag = human TAAR1 agonists, primary screen, Fluo-8 calcium fluorescence, CHO RD-HGA16 cells. vehicle wells 0%, saturating PEA agonist 100%. Trace amine-associated receptor 1 (Homo sapiens), Q96RJ0. activation, % at 3 µM. actives 0.99% (n = 360,000);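 active means activation above the mean activation of all test compounds in the run plus 3 SD, cut at about 38% in these data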
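Test system: RD-HGA16 (CHO) cells co-expressing Gα16 and hTAAR1 / Benchmarks: DMSO vehicle as 0%, PEA at EC100 as 100% / Repeats: no replicates (n 1) / Measure: % activation from peak over basal fluorescence ratio, DMSO-to-PEA scaled / Timing: 17-24 h plating, Fluo-8 75 min 37 °C, 30 min RT / Technique: kinetic Fluo-8 calcium fluorescence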
OX1R antag-2 = antagonists of human orexin 1 receptor (OX1R) | Orexin/Hypocretin receptor type 1 (Homo sapiens), O43613 | OX1R-expressing cells, FRET antagonist read-out | inhibition, % at 6.6 µM | actives 1.8% (n = 330,000) | AID 485270, 2010; in the data active means inhibition mostly above about 38%, no sharp cut-off; inactive means mostly below about 40%;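 further: 0% = agonist challenge alone and 100% = reference antagonist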
OX1R Fluo8 conf = OX1R (HCRTR1) antagonists, confirmation, fluorescence, CHO/OX1R cells, Fluo-8 calcium, orexin A; shares compounds with OX1R antag-1; orexin A calcium Fluo-8 fluorescence; inhibition, % at 5 µM; actives 38% (n = 1,100); AID 492963, 2010; in the data active means inhibition above about 29%;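 further: 0% = agonist challenge alone and 100% = reference antagonist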
CHO Ca triplic = ATP-evoked calcium inhibition in parental CHO, counter-screen for OX1R antagonist project, cell-based, fluorescence, CHO-K1, triplicate | shares compounds with OX1R antag-1 | ATP-induced calcium, Fluo-8 fluorescence | inhibition, % at 5.6 µM | actives 9.3% (n = 1,100);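 active means inhibition above a per-plate limit, the mean inhibition of that plate's test compounds plus 3 SD, cut at about 25% in these data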;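 further: 0% = ATP challenge with DMSO and 100% = DMSO without ATP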
OX1R HTRF conf = OX1R (HCRTR1) antagonists, confirmation, cell-based, HTRF. actives 49% (n = 1,800). shares compounds with OX1R antag-2. AID 492964, 2010. OX1R-expressing cells, HTRF antagonist assay. inhibition, % at 6.6 µM; in the data active means inhibition above about 55%;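 further: CHO cells expressing OX1R stimulated with orexin A at about EC80; 0% = agonist challenge alone and 100% = reference antagonist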
CHO-K1 HTRF = signal inhibition in parental CHO-K1 cells, counter-screen for OX1R antagonist project, cell-based, HTRF; shares compounds with OX1R antag-2; HTRF counterscreen; inhibition, % at 6.6 µM; actives 48% (n = 1,800); AID 493232, 2011; in the data active means inhibition above about 17%;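 further: 0% = agonist challenge with vehicle and 100% = vehicle alone without agonist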
* = called active by the depositor; x = not tested or not shown. Shown are actives, neighbours in structure and some others; about 3.9% of the full set was active somewhere.

SMILES	OX1R antag-1	CHO parental Ca	TAAR1 antagonist	TAAR1 ag	OX1R antag-2	OX1R Fluo8 conf	CHO Ca triplic	others
CC[C@]12c3[nH]c4cc(-c5ccco5)ccc4c3CCN1C(=O)[C@@H](CC(=O)NC/C=C(\C)CCC=C(C)C)C[C@@H]2C(=O)N1CCN(C(=O)c2ccco2)CC1	94*	-14	x	x	58*	74*	-2	OX1R HTRF conf=76*;CHO-K1 HTRF=0
COC(=O)c1cc2c(c3c4cc(OC)ccc4n(S(=O)(=O)c4cccc(C)c4)c13)C(=O)N(Cc1ccc(C(F)(F)F)cc1)C2	x	x	-18	-1	x	x	x
COc1ccc(C)cc1NC(=O)CSc1nnc(COc2ccccc2)n1Cc1ccco1	43	14	1	4	23	-17	-14
O=C(c1ccc([N+](=O)[O-])s1)N1CCN(c2ncccn2)CC1	x	x	2	0	x	x	x
CNc1nc(Nc2ccc(C)c(Cl)c2)c2cnn(C)c2n1	33	-16	29	13	84*	9	-7	OX1R HTRF conf=84*;CHO-K1 HTRF=12
O=C(CNS(=O)(=O)c1ccc(Br)s1)NCCc1ccc(Cl)cc1	21	-7	19	3	21	-5	-3
Nc1[nH]c(C(=O)c2ccccc2)c(-c2ccc(F)cc2)c1C(=O)c1c[nH]c2ccccc12	x	x	-32	7	x	x	x
O=C(CSc1ccc(S(=O)(=O)N2CCOCC2)cn1)Nc1ccc(F)c(F)c1	35	-4	14	15	21	22	18
O=C(Nc1sc2c(c1C(=O)NCC1CCCO1)CCCC2)c1cccs1 (stereo not given)	48*	15	33	7	40*	-4	-11	OX1R HTRF conf=45;CHO-K1 HTRF=9
CCOC(=O)c1nn(-c2ccc(Cl)cc2)c2nc(CC)c(C#N)c(=O)n12	-30	-16	-11	1	13	x	x
S=C(NCc1cccnc1)Nc1cccc2ccccc12	33	-7	10	1	13	-1	-5
O=C(CN1CCOCC1)Nc1cc(C(F)(F)F)ccc1Cl	-4	-1	-15	4	15	x	x
O=[N+]([O-])c1cccc(-c2nc(-c3cccs3)c(-c3cccs3)[nH]2)c1	38	9	58*	5	99*	13	-3	OX1R HTRF conf=74*;CHO-K1 HTRF=7
O=C(COC(=O)COc1ccc(Cl)cc1Br)NC1CCCC1	x	x	10	-2	x	x	x
COC(=O)C1=C(C)N(C)C(=NCc2ccc3c(c2)OCO3)NC1c1ccc(F)cc1 (stereo not given)	x	x	-17	7	x	x	x
COc1ccc(C[C@H]2CN3C(=NC[C@H]3Cc3ccccc3)N2CCNC(=O)c2ccc(C)c(Br)c2)cc1	32	8	x	x	13	32*	-4
Cc1noc(/C=C/c2ccc(-c3ccccc3Cl)o2)c1[N+](=O)[O-]	29	21	x	x	8	74*	43*
COc1ccccc1C(=O)Nc1nnc(-c2ccco2)s1	55*	-31	11	4	59*	12	-1	OX1R HTRF conf=56*;CHO-K1 HTRF=6
CCOC(=O)[C@]12CCC=C1N(Cc1cccc3ccccc13)C(=O)[C@H](CC(=O)N1CCN(C(=O)C3CC3)CC1)C2	x	x	-13	-1	x	x	x
CC1(C(=O)Nc2cccc(NS(C)(=O)=O)c2)Cc2c(-c3ccc(C(N)=O)cc3)ccnc2O1 (stereo not given)	x	x	-27	2	x	x	x
CCCCn1nnnc1C(c1cc2ccccc2o1)N(CCN(C)C)Cc1ccccc1 (stereo not given)	x	x	-9	7	x	x	x
Cc1ccc(S(=O)(=O)N2CCOCC2)cc1NC(=O)COC(=O)CCc1c[nH]c2ccccc12	32	-9	36	13	30	-2	-14
CC1=C(C(=O)N2CCCCCC2)CC(CC(=O)NC2CCCC2)C(=O)N1Cc1ccc(C(C)(C)C)cc1 (stereo not given)	x	x	-31	-2	x	x	x
Cc1ccc(N(C)S(=O)(=O)c2cccc(C(=O)NCC(c3cccs3)N3CCOCC3)c2)cc1 (stereo not given)	47*	-31	6	0	78*	38*	-17	OX1R HTRF conf=94*;CHO-K1 HTRF=3
O=C(O)CSc1nnc2c(n1)[nH]c1ccccc12	1	3	-2	1	28	x	x
SMILES	OX1R antag-1	CHO parental Ca	TAAR1 antagonist	TAAR1 ag	OX1R antag-2	OX1R Fluo8 conf	CHO Ca triplic	others
CCCCOCCCNC(=O)C[C@@H]1C[C@@]2(C(=O)OC)CCCCC=C2N(Cc2cccc3ccccc23)C1=O	x	x	46	3	x	x	x
CC(C)c1ccc(NC(=O)Nc2nc(C(N)c3ccccc3Cl)cs2)cc1 (stereo not given)	x	x	27	30	x	x	x
CC1(c2ccc(OC(F)F)cc2)NC(=O)N(CC(=O)Nc2ccc(N3CCCCC3)cc2)C1=O (stereo not given)	18	14	44	50*	-1	62*	32*
COc1ccc(C(=O)COc2ccccc2C(=O)Nc2ccccc2)cc1	42*	-2	19	2	71*	37*	-11	OX1R HTRF conf=60*;CHO-K1 HTRF=9
Nc1c(C(O)(C(F)(F)F)C(F)(F)F)cc(C(O)(C(F)(F)F)C(F)(F)F)c2ccccc12	28	7	x	x	25	-6	-1
CCNC(=O)C12CCC(C)(C(=O)O1)C2(C)C (stereo not given)	22	5	2	0	3	7	1
Cc1cccc(C(=O)Nc2sc3c(c2C(=O)O)CCC3)c1	-4	-3	-17	-1	9	x	x
Cc1cc(C)nc(NC(=O)/C=C/c2ccc(Cl)cc2Cl)c1	43	-22	37	3	92*	-5	-5	OX1R HTRF conf=63*;CHO-K1 HTRF=3
COc1cccc2cc(-c3ccccc3)c(=O)oc12	-22	-13	-4	0	18	x	x
Cc1ccc(NC2=CC(=O)C(=O)c3ccccc32)c(C)c1	-19	-14	8	2	13	x	x
COc1cc(CN2C[C@@H](CO)O[C@@H](n3cnc4c(NC5CCC5)ncnc43)C2)cc(OC)c1OC	x	x	-4	2	x	x	x
CCCN(CCC)CCN1CCN(C(=O)[C@H](CCc2ccccc2)NC(=O)[C@H]2O[C@@H](n3cnc4c(N)ncnc43)[C@H](O)[C@@H]2O)CC1	x	x	-6	2	x	x	x

Bioassay records (PubChem)
